# Results from ChEMBL document CHEMBL1153988 (J Med Chem, 2009).
# Activity calls are given as the source filed them. No cut-off for these calls is given here.
# Tests used:
# Mus musculus [1] = test: Anticonvulsant activity in CF1 albino mouse assessed as protection against scMet-induced seizures at 30 mg/kg, ip after 0.5 hrs; type: functional, organism-based; parameters: dose 30 mg/kg
# Summary of the method: (§1)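 Adult male CF no. 1 albino mice (18-25 g) dosed intraperitoneally with compound suspended in 0.5% methylcellulose (0.01 mL/g). Convulsant challenge given subcutaneously as a 0.85% pentylenetetrazol solution in 0.9% saline. Read-out is animals protected over animals tested, with neurotoxicity scored in parallel.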
# Mus musculus [2] = test: Anticonvulsant activity in CF1 albino mouse assessed as protection against maximal electroshock-induced seizures at 300 mg/kg, ip after 4 hrs; type: functional, organism-based; parameters: dose 300 mg/kg
# Summary of the method: (§2)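 Adult male CF no. 1 albino mice (18-25 g). Test compound suspended in 0.5% methylcellulose and given intraperitoneally at 0.01 mL/g body weight. Maximal electroshock challenge at the stated time. Read-out is the number of animals protected over the number tested; neurotoxicity is scored in parallel.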
# Rattus norvegicus [3] = test: Anticonvulsant activity in albino Sprague-Dawley rat assessed as protection against maximal electroshock-induced seizures at 75 mg/kg, po after 1 hr; type: functional, organism-based; parameters: dose 75 mg/kg
# Summary of the method: (§3)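 Adult male Sprague-Dawley albino rats (100-150 g) dosed orally with compound suspended in 0.5% methylcellulose (0.04 mL per 10 g). Maximal electroshock challenge at the stated time. Protection is scored in 25% steps as the fraction of animals protected, with neurotoxicity recorded in parallel.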
# Mus musculus [4] = test: Anticonvulsant activity in CF1 albino mouse assessed as protection against maximal electroshock-induced seizures at 100 mg/kg, ip after 4 hrs; type: functional, organism-based; parameters: dose 100 mg/kg; summary of the method: as §2
# Mus musculus [5] = test: Neurotoxicity in CF1 albino mouse at 30 mg/kg, ip after 0.5 hrs; type: toxicity, organism-based; parameters: dose 30 mg/kg, route intraperitoneal; settings: in vivo
# Summary of the method: (§4)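 Male CF no. 1 albino mice (18-25 g) received a single ip dose as a suspension in 0.5% methylcellulose. The read-out was the number of animals showing neurotoxicity (minimal motor impairment) over the number tested.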
# Mus musculus [6] = test: Neurotoxicity in CF1 albino mouse at 30 mg/kg, ip after 4 hrs; type: toxicity, organism-based; parameters: dose 30 mg/kg, route intraperitoneal; settings: in vivo; summary of the method: as §4
# Mus musculus [7] = test: Anticonvulsant activity in CF1 albino mouse assessed as protection against maximal electroshock-induced seizures at 30 mg/kg, ip after 4 hrs; type: functional, organism-based; parameters: dose 30 mg/kg; summary of the method: as §2
# Rattus norvegicus [8] = test: Anticonvulsant activity in albino Sprague-Dawley rat assessed as protection against scMet-induced seizures at 75 mg/kg, po after 15 mins; type: functional, organism-based; parameters: dose 75 mg/kg
# Summary of the method: (§5)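 Male Sprague-Dawley albino rats (100-150 g) were given the compound orally as a suspension in 0.5% methylcellulose. Seizures were induced by subcutaneous pentylenetetrazol, dissolved in 0.9% saline as a 2.82% solution. The read-out was animals protected over animals tested.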
# Mus musculus [9] = test: Anticonvulsant activity in CF1 albino mouse assessed as protection against scMet-induced seizures at 30 mg/kg, ip after 4 hrs; type: functional, organism-based; parameters: dose 30 mg/kg; summary of the method: as §1
# Rattus norvegicus [10] = test: Anticonvulsant activity in albino Sprague-Dawley rat assessed as protection against scMet-induced seizures at 75 mg/kg, po after 1 hr; type: functional, organism-based; parameters: dose 75 mg/kg; summary of the method: as §5
# Rattus norvegicus [11] = test: Anticonvulsant activity in albino Sprague-Dawley rat assessed as protection against scMet-induced seizures at 75 mg/kg, po after 4 hrs; type: functional, organism-based; parameters: dose 75 mg/kg; summary of the method: as §5
# Mus musculus [12] = test: Anticonvulsant activity in CF1 albino mouse assessed as protection against scMet-induced seizures at 100 mg/kg, ip after 4 hrs; type: functional, organism-based; parameters: dose 100 mg/kg; summary of the method: as §1
# Mus musculus [13] = test: Anticonvulsant activity in CF1 albino mouse assessed as protection against maximal electroshock-induced seizures at 300 mg/kg, ip after 0.5 hrs; type: functional, organism-based; parameters: dose 300 mg/kg; summary of the method: as §2
# Rattus norvegicus [14] = test: Neurotoxicity in albino Sprague-Dawley rat assessed as animal exhibiting toxicity at 75 mg/kg, po; type: organism-based; parameters: dose 75 mg/kg, route oral; settings: in vivo
# Summary of the method: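 Neurotoxicity was scored in male Sprague-Dawley albino rats (100-150 g) dosed orally with a suspension in 0.5% methylcellulose. The read-out was the fraction of animals showing neurotoxicity (minimal motor impairment).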
# Mus musculus [15] = test: Anticonvulsant activity in CF1 albino mouse assessed as protection against maximal electroshock-induced seizures at 100 mg/kg, ip after 0.5 hrs; type: functional, organism-based; parameters: dose 100 mg/kg; summary of the method: as §2
# Rattus norvegicus [16] = test: Anticonvulsant activity in albino Sprague-Dawley rat assessed as protection against maximal electroshock-induced seizures at 75 mg/kg, po after 4 hrs; type: functional; summary of the method: as §3
# Mus musculus [17] = test: Anticonvulsant activity in CF1 albino mouse assessed as protection against maximal electroshock-induced seizures at 30 mg/kg, ip after 0.5 hrs; type: functional, organism-based; parameters: dose 30 mg/kg; summary of the method: as §2
# Rattus norvegicus [18] = test: Anticonvulsant activity in albino Sprague-Dawley rat assessed as protection against maximal electroshock-induced seizures at 75 mg/kg, po after 30 mins; type: functional; summary of the method: as §3
# Rattus norvegicus [19] = test: Anticonvulsant activity in albino Sprague-Dawley rat assessed as protection against scMet-induced seizures at 75 mg/kg, po after 30 mins; type: functional, organism-based; parameters: dose 75 mg/kg; summary of the method: as §5
# Rattus norvegicus [20] = test: Anticonvulsant activity in albino Sprague-Dawley rat assessed as protection against scMet-induced seizures at 75 mg/kg, po after 2 hrs; type: functional; summary of the method: as §5
# Mus musculus [21] = test: Neurotoxicity in CF1 albino mouse at 300 mg/kg, ip after 4 hrs; type: toxicity, organism-based; parameters: dose 300 mg/kg, route intraperitoneal; settings: in vivo; summary of the method: as §4
# Rattus norvegicus [22] = test: Anticonvulsant activity in albino Sprague-Dawley rat assessed as protection against maximal electroshock-induced seizures at 75 mg/kg, po after 15 mins; type: functional; summary of the method: as §3
# Mus musculus [23] = test: Anticonvulsant activity in CF1 albino mouse assessed as protection against scMet-induced seizures at 100 mg/kg, ip after 0.5 hrs; type: functional, organism-based; parameters: dose 100 mg/kg; summary of the method: as §1
# Mus musculus [24] = test: Anticonvulsant activity in CF1 albino mouse assessed as protection against scMet-induced seizures at 300 mg/kg, ip after 4 hrs; type: functional, organism-based; parameters: dose 300 mg/kg; summary of the method: as §1
# Rattus norvegicus [25] = test: Anticonvulsant activity in albino Sprague-Dawley rat assessed as protection against maximal electroshock-induced seizures at 75 mg/kg, po after 2 hrs; type: functional, organism-based; parameters: dose 75 mg/kg; summary of the method: as §3
# Mus musculus [26] = test: Anticonvulsant activity in CF1 albino mouse assessed as protection against scMet-induced seizures at 300 mg/kg, ip after 0.5 hrs; type: functional, organism-based; parameters: dose 300 mg/kg; summary of the method: as §1
# Rattus norvegicus [27] = test: Anticonvulsant activity in albino Sprague-Dawley rat assessed as protection against maximal electroshock-induced seizures at 30 mg/kg, po after 15 mins; type: functional, organism-based; parameters: dose 30 mg/kg; summary of the method: as §3
# Rattus norvegicus [28] = test: Anticonvulsant activity in albino Sprague-Dawley rat assessed as protection against maximal electroshock-induced seizures at 30 mg/kg, po after 30 mins; type: functional, organism-based; parameters: dose 30 mg/kg; summary of the method: as §3
# Rattus norvegicus [29] = test: Anticonvulsant activity in albino Sprague-Dawley rat assessed as protection against maximal electroshock-induced seizures at 30 mg/kg, po after 2 hrs; type: functional, organism-based; parameters: dose 30 mg/kg; summary of the method: as §3
# Rattus norvegicus [30] = test: Anticonvulsant activity in albino Sprague-Dawley rat assessed as protection against scMet-induced seizures at 30 mg/kg, po after 1 hr; type: functional
# Summary of the method: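 Oral dosing of male Sprague-Dawley rats (100-150 g) with compound in 0.5% methylcellulose. Convulsant challenge given subcutaneously as a 2.82% pentylenetetrazol solution in 0.9% saline. Groups of about 8 rats per dose. For quantitation, doses spanning 0% to 100% protection were fitted by probit analysis to give ED50 with 95% confidence interval.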
# Rattus norvegicus [31] = test: Anticonvulsant activity in albino Sprague-Dawley rat assessed as protection against scMet-induced seizures at 30 mg/kg, po after 15 mins; type: functional; summary of the method: as §5
# Rattus norvegicus [32] = test: Anticonvulsant activity in albino Sprague-Dawley rat assessed as protection against maximal electroshock-induced seizures at 30 mg/kg, po after 1 hr; type: functional, organism-based; parameters: dose 30 mg/kg; summary of the method: as §3
# Rattus norvegicus [33] = test: Anticonvulsant activity in albino Sprague-Dawley rat assessed as protection against maximal electroshock-induced seizures at 30 mg/kg, po after 4 hrs; type: functional, organism-based; parameters: dose 30 mg/kg; summary of the method: as §3
# Rattus norvegicus [34] = test: Anticonvulsant activity in albino Sprague-Dawley rat assessed as protection against scMet-induced seizures at 30 mg/kg, po after 4 hrs; type: functional, organism-based; parameters: dose 30 mg/kg; summary of the method: as §5
# Rattus norvegicus [35] = test: Anticonvulsant activity in albino Sprague-Dawley rat assessed as protection against scMet-induced seizures at 30 mg/kg, po after 2 hrs; type: functional; summary of the method: as §5
# Mus musculus [36] = test: Neurotoxicity in CF1 albino mouse at 100 mg/kg, ip after 0.5 hrs; type: toxicity, organism-based; parameters: dose 100 mg/kg, route intraperitoneal; settings: in vivo; summary of the method: as §4
# Mus musculus [37] = test: Neurotoxicity in CF1 albino mouse at 100 mg/kg, ip after 4 hrs; type: toxicity, organism-based; parameters: dose 100 mg/kg, route intraperitoneal; settings: in vivo; summary of the method: as §4
# Mus musculus [38] = test: Neurotoxicity in CF1 albino mouse at 300 mg/kg, ip after 0.5 hrs; type: toxicity, organism-based; parameters: dose 300 mg/kg, route intraperitoneal; settings: in vivo; summary of the method: as §4
# Rattus norvegicus [39] = test: Anticonvulsant activity in albino Sprague-Dawley rat assessed as protection against scMet-induced seizures at 30 mg/kg, po after 30 mins; type: functional; summary of the method: as §5
SMILES,Activity (Mus musculus [1]),Activity (Mus musculus [2]),Activity (Mus musculus [4]),Activity (Mus musculus [5]),Activity (Mus musculus [6]),Activity (Mus musculus [7]),Activity (Mus musculus [9]),Activity (Mus musculus [13]),Activity (Mus musculus [15]),Activity (Mus musculus [17]),Activity (Mus musculus [21]),Activity (Mus musculus [23]),Activity (Mus musculus [24]),Activity (Mus musculus [26]),other results
CC1(C)C(C)(C)C1(Cl)C(=O)O,Non-toxic,Non-toxic,Non-toxic,Non-toxic,Non-toxic,Non-toxic,Non-toxic,Non-toxic,Non-toxic,Non-toxic,Non-toxic,Non-toxic,Non-toxic,Non-toxic,Activity (Rattus norvegicus [3]): inactive; Activity (Rattus norvegicus [8]): inactive; Activity (Rattus norvegicus [10]): inactive; Activity (Rattus norvegicus [11]): inactive; Activity (Mus musculus [12]): Non-toxic; Activity (Rattus norvegicus [14]): Not Active; Activity (Rattus norvegicus [16]): 25%; Activity (Rattus norvegicus [18]): 25%; Activity (Rattus norvegicus [19]): inactive; Activity (Rattus norvegicus [20]): 25%; Activity (Rattus norvegicus [22]): 25%; Activity (Rattus norvegicus [25]): inactive
CC1(C)C(C)(C)C1(F)C(=O)NC(N)=O,Non-toxic,Non-toxic,Non-toxic,Non-toxic,Non-toxic,Non-toxic,Non-toxic,Non-toxic,Non-toxic,Non-toxic,Non-toxic,Non-toxic,Non-toxic,Non-toxic,Activity (Rattus norvegicus [27]): inactive; Activity (Rattus norvegicus [28]): inactive; Activity (Rattus norvegicus [29]): inactive; Activity (Rattus norvegicus [30]): 25%; Activity (Rattus norvegicus [31]): 25%; Activity (Rattus norvegicus [32]): inactive; Activity (Rattus norvegicus [33]): inactive; Activity (Rattus norvegicus [34]): inactive; Activity (Rattus norvegicus [35]): 50%; Activity (Mus musculus [36]): Non-toxic; Activity (Mus musculus [37]): Non-toxic; Activity (Mus musculus [38]): Non-toxic; Activity (Rattus norvegicus [39]): 25%
